Test results: PMC2754219 (Obesity (Silver Spring, Md.), 2009)

Experiments:
[1] = tested on: obese or overweight subjects; test: Clinical study: fasting lipoprotein and glycemic control parameters; type: in vivo, human; conditions: enrollment to week 16, evaluable population, mean ± s.e., SEM
Procedure, shortened: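 Fasting glucose, insulin, lipids and HOMA-IR were taken as change from enrollment to week 16 after the 4-week amylin analogue lead-in with a 40% caloric-deficit diet. This was followed by randomized s.c. b.i.d. leptin analogue, amylin analogue, or both, and advice to keep a 20% caloric deficit. Evaluable subjects had completed week 16; values are mean ± s.e.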

[2] = tested on: obese or overweight subjects; type: in vivo, human
[3] = tested on: obese or overweight subjects; test: Clinical study: treatment-emergent adverse events, tolerability and withdrawals
[4] = tested on: nonleptin-deficient obesity; conditions: doses up to twofold those used in this study; and data on file, Amylin Pharmaceuticals, Inc.; cited from earlier work
[5] = type: in vivo, human; conditions: week 16; metreleptin 5 mg b.i.d. s.c.
Procedure, shortened: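 Predose plasma leptin was measured at week 16 and expressed relative to enrollment concentration. Subjects received a leptin analogue at 5mg b.i.d. s.c., alone or with an amylin analogue at 360 μg b.i.d., each injected separately 15 min before morning and evening meals. Analysis covered the evaluable population; values are mean ± s.e.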

[6] = evaluable population, LS mean ± s.e., SEM
[7] = ITT population, lead-in and postrandomization periods

For “Metreleptin: recombinant methyl-human leptin (metreleptin)”, the “Change in HOMA-IR” value [1] was −0.10 ± 0.29, the Change in insulin ([1]; fasting serum) was −0.6 ± 1.1 μIU/ml and the “Change in HDL” value ([1]; fasting) was 1.7 ± 1.5 mg/dL. For the same substance, the “Change in LDL” value ([1]; fasting) was 1.1 ± 5.1 mg/dL, the “Change in blood glucose” value ([1]; fasting) was 0.7 ± 1.7 mg/dL and the “Change in total cholesterol” value ([1]; fasting) was 2.7 ± 5.8 mg/dL. For the same substance, the Change in triglycerides ([1]; fasting) was 5.7 ± 13.5 mg/dL, the “Overall rate of weight change” value ([2]; day 1 to week 20, evaluable population, LS mean ± s.e., SEM) was −0.16 ± 0.06 kg/week and the “Rate of weight change, Day 1 to week 12” value [2, 6] was −0.23 ± 0.06 kg/week. The “Rate of weight change, Week 12 to week 20” value [2, 6] was −0.02 ± 0.08 kg/week, the “Weight loss, percent of initial body weight over 24 weeks” value ([2]; evaluable, rounded figures of the discussion) was ~ 8% and the Back pain [3, 7] was 0 (0.0) n (%). The Constipation [3, 7] was 1 (3.7) n (%), the Diarrhea [3, 7] was 0 (0.0) n (%) and the Headache [3, 7] was 2 (7.4) n (%). The Hypersensitivity [3, 7] was 2 (7.4) n (%), the Influenza [3, 7] was 1 (3.7) n (%) and the “Injection site adverse events” value [3, 7] was 18 (66.7) n (%). The Nasopharyngitis [3, 7] was 2 (7.4) n (%), the Nausea [3, 7] was 7 (25.9) n (%) and the Streptococcal pharyngitis [3, 7] was 0 (0.0) n (%). The Vomiting [3, 7] was 2 (7.4) n (%), the “Withdrew during randomized treatment, reason: Adverse event” value ([3]; through week 20, randomized/ITT population) was 3 (11) n (%) and the “Weight loss in previous monotherapy trials” value [4] was “failed to show significant weight loss”. The “Increase of predose leptin concentrations over enrollment concentrations” value [5] was 13- to 16 fold.
